According to ChEMBL document CHEMBL4000155, “Synthesis and Antileukemic Activities of Piperlongumine and HDAC Inhibitor Hybrids against Acute Myeloid Leukemia Cells” (J Med Chem, 2016):
Activity calls are given as the source filed them. No cut-off for these calls is given here.

Tests used:
U-937 [1] = assay: Induction of apoptosis in p53 null human U937 cells assessed as caspase 3 cleavage at 2 uM after 24 hrs in presence of SAHA by Western blot analysis; format: functional, cell-based
How it was run: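 U937 cells exposed for 24 h. Lysates with protease/phosphatase inhibitors were separated by SDS-PAGE, transferred to PVDF and probed for PARP and cleaved caspase-3, with β-actin as loading control.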

U-937 [2] = assay: Induction of cell death in p53 null human U937 cells assessed as combination index at 2 to 4 uM after 24 hrs in presence of SAHA by annexin V-FITC/PI staining based flow cytometry; format: functional
How it was run: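 Cells given SAHA and PL alone or together at 1:1 ratio for 24 h, then Annexin V-FITC/PI staining and flow cytometry. Combination index computed from the % Annexin V+ data; CI < 1 synergistic, = 1 additive, > 1 antagonistic. Triplicates, three independent experiments.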

U-937 [3] = assay: Induction of apoptosis in p53 null human U937 cells at 1 uM after 24 hrs in presence of SAHA by annexin V-FITC/PI staining based flow cytometry; format: functional
How it was run: (§1)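 Cells treated 24 h, single agents or SAHA+PL at 1:1 (each drug at the stated concentration). Annexin V-FITC/PI kit staining, then flow cytometry, reported as % Annexin V+ cells. Three independent experiments in triplicate, with data from one representative experiment. DMSO <0.1% vehicle control.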

HL-60 = assay: Antiproliferative activity against human HL60 cells after 72 hrs in presence of SAHA by MTT assay; format: functional, cell-based; settings: HL-60, 72 h
How it was run: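 AML cell lines grown in RPMI 1640 with 10% FBS (20% for MOLM-13), 2 mM L-glutamine and penicillin/streptomycin at 37 °C, 5% CO2. Ara-C-resistant HL-60 and CMK sublines came from stepwise cytarabine selection and were kept in 600 nM or 300 nM cytarabine respectively. Cells were treated 72 h. MTT 0.05 mg/mL, 3 h at 37 °C, DMSO solubilization, absorbance at 570 nm. IC50 given ± SEM.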

Homo sapiens = species: Homo sapiens; assay: Effect on SAHA-induced HDAC inhibition in p53 null human U937 cells assessed as hyper acetylation of histone H4 at 1 uM after 4 hrs by Western blot analysis; format: cell-based
How it was run: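 U937 cells treated at 1 μM for 4 h. Whole-cell lysates run on SDS-PAGE, transferred to PVDF and immunoblotted for acetyl-histone H4, histone H4, acetyl-α-tubulin and β-actin.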

U-937 [4] = assay: Cytotoxicity against p53 null human U937 cells assessed as decrease in cell viability at 0.5 to 5 uM after 24 hrs in presence of SAHA by MTT assay; format: functional, cell-based
How it was run: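 MCF-10A (DMEM/F12, 5% horse serum, hydrocortisone, cholera toxin, insulin, EGF) and U937 (RPMI 1640, 10% FBS) were exposed to 0.5–5 μM, alone or PL+SAHA 1:1, for 24 h. MTT 0.05 mg/mL, 3 h at 37 °C, DMSO solubilization, A570. Viability given as mean ± SD of four to six independent experiments. DMSO <0.1% vehicle control.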

U-937 [5] = assay: Induction of cell death in p53 null human U937 cells after 24 hrs by annexin V-FITC/PI staining based flow cytometry; format: functional
How it was run: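 Human U937 AML cells (p53 null) in RPMI 1640 with 10% FBS, 2 mM L-glutamine, penicillin/streptomycin, 37 °C, 5% CO2. Exposed 24 h to compound alone or with SAHA; vehicle DMSO < 0.1% v/v. Annexin V-FITC/PI staining and flow cytometry, reported as % Annexin V+ cells. Three independent experiments in triplicate; one representative shown. EC50 taken as concentration giving 50% Annexin V+ cells versus vehicle.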

MOLM-13 = assay: Induction of apoptosis in human MOLM13 cells harboring wild type p53/FLT3-ITD mutant at 2 uM after 24 hrs by annexin V-FITC/PI staining based flow cytometry; format: functional; how it was run: as §1
[6] = Chemical stability of the compound in pH 7.4 phosphate buffer at 50 uM incubated up to 4 hrs in presence of GSH by HPLC analysis; format: physicochemical; settings: pH 7.4, 4 h
How it was run: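 Compound at 50 μM incubated with or without 5 mM GSH in phosphate buffer pH 7.4 at 37 °C for up to 4 h. Mixtures analysed by HPLC with water/0.1% formic acid/10% methanol versus 0.1% formic acid in acetonitrile, 0.5 mL/min, 10–80% B gradient over 18 min.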

SMILES | Activity (U-937 [1]) | CI (U-937 [2]) | Activity (U-937 [3]) [%] | IC50 (HL-60) [nM] | Activity (Homo sapiens) | Activity (U-937 [4]) | Activity (U-937 [5]) | Activity (MOLM-13) [%] | Stability [6]
COc1cc(/C=C/C(=O)N2CCC=CC2=O)cc(OC)c1OC [PIPLARTINE] | Active | <0.9 | 6.2 | 529 | inactive | Active | – | – | –
COc1cc(/C=C/C(=O)N2CCC=CC2=O)cc(OC)c1OCCCCCCC(=O)NO | – | – | – | – | – | – | Dose-dependent effect | 65.9 | Stable
